Assay results published in ChEMBL document CHEMBL4725418, “Design, Synthesis, and Structure-Activity Relationship Studies of Dual Inhibitors of Soluble Epoxide Hydrolase and 5-Lipoxygenase” (J Med Chem, 2020).
pIC50: −log10 of the molar value. Activity calls are given as the source filed them. No cut-off for these calls is given here.

Assays:
[1] = Metabolic stability in rat liver microsomes assessed as compound remaining after 60 mins; format: ADME, Microsome; conditions: read-out: Stabilty
Procedure, shortened: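 Compound incubated with rat liver microsomes for 60 min; percent parent compound remaining determined; n ≥ 3.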

HepG2 = test: Cytotoxicity in human HepG2 cells assessed as effect on cell viability up to 25 uM incubated for 48 hrs by CellTiter-Glo luminescent cell viability assay; format: cell-based; conditions: hepg2, 48 h
Procedure, shortened: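 Cell viability measured by CellTiter-Glo luminescence, quantifying ATP as an indicator of viable cells.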

[2] = target: T1, Bifunctional epoxide hydrolase 2 (Homo sapiens, UniProt P34913); test: Inhibition of human sEH (1 to 555 residues) expressed in Escherichia coli BL21-(DE3) using PHOME substrate incubated for 30 to 45 mins by fluorescence based assay
T1 sequence (P34913 whole entry): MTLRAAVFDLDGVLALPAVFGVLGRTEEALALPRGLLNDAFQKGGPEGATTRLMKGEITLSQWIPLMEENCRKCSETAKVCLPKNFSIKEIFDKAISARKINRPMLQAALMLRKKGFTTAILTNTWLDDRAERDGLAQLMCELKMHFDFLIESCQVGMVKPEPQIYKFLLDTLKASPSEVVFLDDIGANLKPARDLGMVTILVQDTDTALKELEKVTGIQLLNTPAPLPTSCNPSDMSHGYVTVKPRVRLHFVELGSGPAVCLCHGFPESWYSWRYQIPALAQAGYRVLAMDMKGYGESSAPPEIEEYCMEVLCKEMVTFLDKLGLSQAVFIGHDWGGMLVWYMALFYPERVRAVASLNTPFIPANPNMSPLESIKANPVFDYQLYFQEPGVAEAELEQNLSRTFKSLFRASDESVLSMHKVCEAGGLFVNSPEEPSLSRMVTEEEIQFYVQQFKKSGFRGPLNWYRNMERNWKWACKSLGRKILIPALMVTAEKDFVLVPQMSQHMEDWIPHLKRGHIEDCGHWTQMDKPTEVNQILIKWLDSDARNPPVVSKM

[3] = Cmax in Swiss CD-1 mouse at 3 mg/kg, po administered as single dose by LC-MS analysis; format: ADME, organism-based; parameters: route oral, dose 3 mg/kg; conditions: in vivo
Procedure, shortened: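 Male Swiss CD-1 mice received a single oral dose of 3 mg/kg in 1% methylcellulose/Tween80 (99:1); nine mice treated, three vehicle controls, three mice per time point. Serum analyzed by LC-MS for concentration–time profile.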

[4] = target: T2, Polyunsaturated fatty acid lipoxygenase ALOX12 (Homo sapiens) (UniProt P18054); test: Activation of 12-LOX in human PMNL pre-incubated for 15 mins before addition of AA and A23187 and measured after 10 mins by HPLC/UV assay; conditions: filed as activator, time 25.0 min
T2 sequence (whole entry): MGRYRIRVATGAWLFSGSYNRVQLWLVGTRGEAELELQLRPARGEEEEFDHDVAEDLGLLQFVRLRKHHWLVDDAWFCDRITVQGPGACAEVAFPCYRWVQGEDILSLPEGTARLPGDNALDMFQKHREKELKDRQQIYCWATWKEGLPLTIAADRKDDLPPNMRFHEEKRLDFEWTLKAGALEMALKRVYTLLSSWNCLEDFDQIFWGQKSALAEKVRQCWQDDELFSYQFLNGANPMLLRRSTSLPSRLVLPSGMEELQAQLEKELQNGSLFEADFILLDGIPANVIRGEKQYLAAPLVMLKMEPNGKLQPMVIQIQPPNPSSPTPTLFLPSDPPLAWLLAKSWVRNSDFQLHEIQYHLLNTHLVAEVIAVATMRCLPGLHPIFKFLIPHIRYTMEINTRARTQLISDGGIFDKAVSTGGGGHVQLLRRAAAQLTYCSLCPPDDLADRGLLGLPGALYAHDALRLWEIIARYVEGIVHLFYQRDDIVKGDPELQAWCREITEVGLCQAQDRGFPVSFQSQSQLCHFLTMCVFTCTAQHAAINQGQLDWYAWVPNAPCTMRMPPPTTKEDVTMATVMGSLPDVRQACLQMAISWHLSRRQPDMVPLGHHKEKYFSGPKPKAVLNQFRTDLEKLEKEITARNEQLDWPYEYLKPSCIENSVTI

Mus musculus = organism: Mus musculus; test: Inhibition of sEH in naive mouse assessed as increase in plasma EET/DHET ratio level; format: functional
Procedure, shortened: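 Plasma from naive mice given a single oral 3 mg/kg dose analyzed for EET/DHET ratio as a read-out of sEH inhibition.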

[5] = target: T3, Polyunsaturated fatty acid lipoxygenase ALOX15 (Homo sapiens) (UniProt P16050); test: Activation of 15-LOX in human PMNL pre-incubated for 15 mins before addition of AA and A23187 and measured after 10 mins by HPLC/UV assay; conditions: filed as activator, time 25.0 min
T3 sequence (whole entry): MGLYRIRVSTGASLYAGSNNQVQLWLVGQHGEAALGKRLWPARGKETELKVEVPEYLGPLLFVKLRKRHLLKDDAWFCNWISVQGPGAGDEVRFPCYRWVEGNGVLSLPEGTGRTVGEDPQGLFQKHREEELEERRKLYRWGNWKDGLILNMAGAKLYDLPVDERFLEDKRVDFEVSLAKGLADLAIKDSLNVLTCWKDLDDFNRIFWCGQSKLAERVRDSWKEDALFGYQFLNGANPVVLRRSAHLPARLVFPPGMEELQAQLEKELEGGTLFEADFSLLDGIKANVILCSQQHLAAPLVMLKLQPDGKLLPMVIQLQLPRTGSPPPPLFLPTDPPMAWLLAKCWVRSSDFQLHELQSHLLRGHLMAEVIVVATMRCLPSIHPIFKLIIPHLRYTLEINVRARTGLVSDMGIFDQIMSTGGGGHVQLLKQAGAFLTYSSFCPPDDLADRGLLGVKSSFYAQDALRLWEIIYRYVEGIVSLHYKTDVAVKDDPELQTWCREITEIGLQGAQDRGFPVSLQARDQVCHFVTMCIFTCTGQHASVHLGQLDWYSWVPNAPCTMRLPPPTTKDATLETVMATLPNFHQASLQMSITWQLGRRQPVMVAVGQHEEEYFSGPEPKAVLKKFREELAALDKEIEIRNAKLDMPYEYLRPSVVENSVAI

In the case of `C[C@H](C#Cc1cccc(C(=O)NCCC(c2ccc(F)cc2)c2ccc(F)cc2)c1)N(O)C(N)=O`, the remaining at 1 h [1] was 50%, the Activity (HepG2) was “Non-Toxic” and the pIC50 [2] was 8.92. The Cmax [3] was 700 nM, the Activity [4] was “Active” and the Activity (Mus musculus) was “Active”. The Activity [5] was “Active”.
